Data as given in ChEMBL document CHEMBL1649063, “Ursodeoxycholic acid amides as novel glucocorticoid receptor modulators” (J Med Chem, 2011).
pEC50: −log10 of the molar value. The source made the active and inactive calls. No cut-off for these calls is given here.

Key:
Assay type in all cases: cell-based
Glucocorticoid receptor = molecular target: T1, Glucocorticoid receptor (Homo sapiens, UniProt P04150); assay: Modulation of glucocorticoid receptor in human SKGT4 cells assessed as receptor translocation from cytoplasm to nucleus after 4 hrs by Hoechst staining relative to Dexamethasone
T1 sequence (P04150 whole entry): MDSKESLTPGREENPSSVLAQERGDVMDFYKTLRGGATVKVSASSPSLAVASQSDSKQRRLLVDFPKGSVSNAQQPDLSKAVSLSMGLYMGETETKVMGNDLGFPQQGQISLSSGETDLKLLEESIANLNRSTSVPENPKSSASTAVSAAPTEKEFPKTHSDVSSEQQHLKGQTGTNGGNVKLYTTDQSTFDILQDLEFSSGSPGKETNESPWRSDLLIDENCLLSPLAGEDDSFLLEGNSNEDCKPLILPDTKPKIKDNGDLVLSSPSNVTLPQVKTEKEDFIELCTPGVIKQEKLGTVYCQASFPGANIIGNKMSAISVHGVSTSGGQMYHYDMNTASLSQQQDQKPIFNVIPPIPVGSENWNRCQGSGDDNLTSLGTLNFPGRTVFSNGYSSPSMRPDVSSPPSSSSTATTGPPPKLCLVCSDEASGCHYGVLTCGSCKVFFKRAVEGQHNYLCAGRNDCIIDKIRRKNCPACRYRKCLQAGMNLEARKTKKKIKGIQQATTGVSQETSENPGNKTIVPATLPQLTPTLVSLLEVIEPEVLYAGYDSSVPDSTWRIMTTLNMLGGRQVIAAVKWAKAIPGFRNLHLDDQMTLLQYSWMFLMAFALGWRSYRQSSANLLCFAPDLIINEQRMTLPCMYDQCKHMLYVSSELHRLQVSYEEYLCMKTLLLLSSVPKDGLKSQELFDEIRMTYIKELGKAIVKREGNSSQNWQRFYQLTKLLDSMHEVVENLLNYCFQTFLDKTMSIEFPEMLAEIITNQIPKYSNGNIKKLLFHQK

[1] = molecular target: T2, Glucocorticoid receptor (Homo sapiens) (UniProt P04150); assay: Modulation of glucocorticoid receptor in human SKGT4 cells assessed as receptor translocation from cytoplasm to nucleus at 100 uM after 240 mins by Hoechst staining relative to Dexamethasone
T2 sequence (whole entry): T1 sequence (P04150 whole entry)
In short: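 Time course in serum-starved SKGT-4 cells: 100 μM compound for 15, 30, 60, 120 or 240 min in 1% DMSO medium. Fixed, GR immunostained, Hoechst nuclear stain, high-content imaging. Background-corrected nuclear/cytoplasmic GR ratio normalised to Dex 100 nM; mean of two experiments in triplicate, compared with 1% DMSO.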

[2] = molecular target: T3, Mineralocorticoid receptor (Homo sapiens) (UniProt P08235); assay: Modulation of mineralocorticoid receptor in human SKGT4 cells assessed as receptor translocation from cytoplasm to nucleus at 50 uM after 4 hrs by Hoechst staining
T3 sequence (whole entry): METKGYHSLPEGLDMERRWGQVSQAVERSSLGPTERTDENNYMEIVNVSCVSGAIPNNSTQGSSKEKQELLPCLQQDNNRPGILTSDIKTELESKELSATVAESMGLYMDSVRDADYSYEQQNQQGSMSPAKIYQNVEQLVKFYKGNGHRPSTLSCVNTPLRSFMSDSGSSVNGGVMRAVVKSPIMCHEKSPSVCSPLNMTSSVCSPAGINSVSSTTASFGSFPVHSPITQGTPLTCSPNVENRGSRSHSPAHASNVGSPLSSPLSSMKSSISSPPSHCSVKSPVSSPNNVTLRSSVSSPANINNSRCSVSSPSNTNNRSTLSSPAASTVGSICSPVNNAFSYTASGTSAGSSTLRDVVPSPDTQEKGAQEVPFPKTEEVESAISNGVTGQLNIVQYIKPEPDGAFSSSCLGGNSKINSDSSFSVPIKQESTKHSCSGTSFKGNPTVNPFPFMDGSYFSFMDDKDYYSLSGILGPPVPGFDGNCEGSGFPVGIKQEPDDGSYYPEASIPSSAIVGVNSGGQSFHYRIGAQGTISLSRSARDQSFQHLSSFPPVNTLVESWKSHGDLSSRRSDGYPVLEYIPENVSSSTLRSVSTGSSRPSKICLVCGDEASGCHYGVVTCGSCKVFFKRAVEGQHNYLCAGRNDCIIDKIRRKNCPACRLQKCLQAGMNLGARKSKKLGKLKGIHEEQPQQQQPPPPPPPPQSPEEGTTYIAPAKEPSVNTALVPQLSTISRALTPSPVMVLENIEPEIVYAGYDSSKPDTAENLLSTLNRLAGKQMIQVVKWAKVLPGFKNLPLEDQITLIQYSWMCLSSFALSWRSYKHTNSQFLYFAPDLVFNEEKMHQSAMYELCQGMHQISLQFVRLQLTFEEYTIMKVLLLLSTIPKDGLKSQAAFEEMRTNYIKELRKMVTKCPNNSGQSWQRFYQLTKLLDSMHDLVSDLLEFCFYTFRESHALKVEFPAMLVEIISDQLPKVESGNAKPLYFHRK

| Compound | pEC50 (Glucocorticoid receptor) | Activity [1] | Activity [2] |
| --- | --- | --- | --- |
| C[C@H](CCC(=O)N1CCN(Cc2ccccc2)CC1)[C@H]1CC[C@H]2[C@@H]3[C@@H](O)C[C@@H]4C[C@H](O)CC[C@]4(C)[C@H]3CC[C@]12C | 5.25 | Active | – |
| C[C@H](CCC(=O)NCCc1ccccc1)[C@H]1CC[C@H]2[C@@H]3[C@@H](O)C[C@@H]4C[C@H](O)CC[C@]4(C)[C@H]3CC[C@]12C | 3.96 | – | – |
| C[C@H](CCC(=O)NC1CC1)[C@H]1CC[C@H]2[C@@H]3[C@@H](O)C[C@@H]4C[C@H](O)CC[C@]4(C)[C@H]3CC[C@]12C | 5.14 | Active | – |
| C[C@H](CCC(=O)N1CCOCC1)[C@H]1CC[C@H]2[C@@H]3[C@@H](O)C[C@@H]4C[C@H](O)CC[C@]4(C)[C@H]3CC[C@]12C | 4.60 | Active | – |
| C[C@H](CCC(=O)O)[C@H]1CC[C@H]2[C@@H]3[C@@H](O)C[C@@H]4C[C@H](O)CC[C@]4(C)[C@H]3CC[C@]12C | – | – | inactive |
| C[C@H](CCC(=O)N1CCNCC1)[C@H]1CC[C@H]2[C@@H]3[C@@H](O)C[C@@H]4C[C@H](O)CC[C@]4(C)[C@H]3CC[C@]12C | 4.29 | – | – |
| C[C@H](C#N)[C@H]1CC[C@H]2[C@@H]3[C@@H](O)C[C@@H]4C[C@H](O)CC[C@]4(C)[C@H]3CC[C@]12C | 3.89 | – | – |
| CC(NC(=O)CC[C@@H](C)[C@H]1CC[C@H]2[C@@H]3[C@@H](O)C[C@@H]4C[C@H](O)CC[C@]4(C)[C@H]3CC[C@]12C)c1ccccc1 (stereo not given in full) | 3.91 | – | – |
| C[C@H](CCC(=O)NCc1ccccc1)[C@H]1CC[C@H]2[C@@H]3[C@@H](O)C[C@@H]4C[C@H](O)CC[C@]4(C)[C@H]3CC[C@]12C | 3.96 | – | – |
| C[C@H](C(=O)O)[C@H]1CC[C@H]2[C@@H]3[C@@H](O)C[C@@H]4C[C@H](O)CC[C@]4(C)[C@H]3CC[C@]12C | 4.00 | – | – |
| C[C@H](CCC#N)[C@H]1CC[C@H]2[C@@H]3[C@@H](O)C[C@@H]4C[C@H](O)CC[C@]4(C)[C@H]3CC[C@]12C | 4.00 | – | – |
| C[C@H](CC(=O)O)[C@H]1CC[C@H]2[C@@H]3[C@@H](O)C[C@@H]4C[C@H](O)CC[C@]4(C)[C@H]3CC[C@]12C [NORUCHOLIC ACID] | 3.98 | – | – |
